Results: ChEMBL document CHEMBL1122180, “Potential histamine H2-receptor antagonists. 4. Benzylhistamines” (J Med Chem, 1982)
Each block holds one compound with its values, some of them ahead of it. Active and inactive are the calls of the source. The calls are words filed in the database; no cut-off is given here.

How the values were obtained:
[1] = molecular target: Histamine H2 receptor (Rattus norvegicus) (UniProt P25102); experiment: In vivo agonist activity against histamine H2-receptor in lumen-perfused stomach of atropinized (1 mg/kg) anesthetized rat gastric secretion; assay type: functional, organism-based
Sequence of Histamine H2 receptor (Rattus norvegicus) (P25102 whole entry, the tested form may be a part): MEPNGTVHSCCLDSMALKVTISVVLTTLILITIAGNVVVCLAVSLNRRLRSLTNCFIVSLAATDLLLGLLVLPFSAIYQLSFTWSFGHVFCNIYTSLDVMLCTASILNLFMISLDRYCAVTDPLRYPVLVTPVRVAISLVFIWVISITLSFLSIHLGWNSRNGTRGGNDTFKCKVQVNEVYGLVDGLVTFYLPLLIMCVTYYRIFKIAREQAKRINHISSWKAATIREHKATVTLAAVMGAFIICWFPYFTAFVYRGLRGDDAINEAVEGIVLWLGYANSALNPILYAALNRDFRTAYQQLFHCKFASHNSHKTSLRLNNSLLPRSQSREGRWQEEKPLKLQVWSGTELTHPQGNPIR
Method in brief: (§1)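 Urethane-anesthetized rat, atropinized (1 mg kg⁻¹), lumen-perfused stomach, acid output. Single intravenous doses of compound matched against histamine doses (0.5–1 μM kg⁻¹). Potency relative to histamine compared on peak responses.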

[2] = molecular target: Histamine H1 receptor (Cavia porcellus) (UniProt P31389); experiment: In vitro agonist activity against histamine H1-receptor in guinea pig ileum in the presence of atropine (0.5 uM) relative to histamine; assay type: functional, tissue-based
Sequence of Histamine H1 receptor (Cavia porcellus) (P31389 whole entry, the tested form may be a part): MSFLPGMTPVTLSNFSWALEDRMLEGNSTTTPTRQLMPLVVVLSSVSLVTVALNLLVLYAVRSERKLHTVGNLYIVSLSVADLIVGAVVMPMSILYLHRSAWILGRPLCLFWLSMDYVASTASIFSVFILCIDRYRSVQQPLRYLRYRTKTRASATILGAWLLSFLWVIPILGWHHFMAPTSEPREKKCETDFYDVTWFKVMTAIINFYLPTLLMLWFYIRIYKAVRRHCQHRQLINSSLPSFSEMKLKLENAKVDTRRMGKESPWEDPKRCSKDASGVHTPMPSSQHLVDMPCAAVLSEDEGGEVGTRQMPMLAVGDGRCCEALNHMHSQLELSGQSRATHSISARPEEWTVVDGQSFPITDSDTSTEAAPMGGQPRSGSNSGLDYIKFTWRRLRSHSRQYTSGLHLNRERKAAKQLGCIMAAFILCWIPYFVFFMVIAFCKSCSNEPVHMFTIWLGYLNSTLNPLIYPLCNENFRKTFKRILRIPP
Method in brief: (§2)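 Isolated guinea pig ileum contraction with atropine (0.5 μM). Agonism tested up to 781 μM (0.1% histamine). Relative activity came from cumulative dose–response curves; one compound was run as a 2+2 parallel assay.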

[3] = molecular target: Histamine H2 receptor (Rattus norvegicus) (UniProt P25102); experiment: In vivo antagonist activity against histamine H2-receptor in lumen-perfused stomach of atropinized (1 mg/kg) anesthetized rat gastric secretion at 256 ug/kg; -ve; assay type: functional, organism-based
[4] = molecular target: Histamine H2 receptor (Cavia porcellus) (UniProt P47747); experiment: Antagonist activity was measured for histamine H2-receptor in guinea pig atrium; 486 uM/L; assay type: functional, tissue-based; details: Cardiac atrium
Sequence of Histamine H2 receptor (Cavia porcellus) (P47747 whole entry, the tested form may be a part): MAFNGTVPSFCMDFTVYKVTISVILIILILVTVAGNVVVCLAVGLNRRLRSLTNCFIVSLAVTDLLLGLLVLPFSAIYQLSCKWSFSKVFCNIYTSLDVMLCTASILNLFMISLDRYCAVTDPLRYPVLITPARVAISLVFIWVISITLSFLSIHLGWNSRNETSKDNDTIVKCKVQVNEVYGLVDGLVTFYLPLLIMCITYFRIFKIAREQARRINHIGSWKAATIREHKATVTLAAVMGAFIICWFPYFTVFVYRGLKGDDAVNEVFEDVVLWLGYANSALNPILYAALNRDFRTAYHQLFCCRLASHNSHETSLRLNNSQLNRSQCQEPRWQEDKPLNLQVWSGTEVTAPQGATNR
Method in brief: (§3)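 Guinea pig right atrium in vitro, propranolol (0.5 μM) present. Test compounds given up to 486 μM against histamine (0.2–781 μM). Any active compound was run at three dose levels (five observations).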

[5] = molecular target: Histamine H2 receptor (Cavia porcellus) (UniProt P47747); experiment: Agonist activity was measured for histamine H2-receptor in guinea pig atrium; -ve; <0.1% of histamine (781 uM/L); assay type: functional, tissue-based; details: Cardiac atrium
[6] = molecular target: Histamine H1 receptor (Cavia porcellus) (UniProt P31389); experiment: In vitro agonist activity against histamine H1-receptor in guinea pig ileum in the presence of atropine (0.5 uM) relative to histamine; -ve; <0.1% of histamine (781 uM/L); assay type: functional, tissue-based
Method in brief: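 Isolated guinea pig ileum with atropine (0.5 μM) present. Agonist activity assayed up to 781 μM (0.1% histamine). Activity relative to histamine taken from cumulative dose–response curves. A 2+2 parallel assay was run for one compound.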

[7] = molecular target: Histamine H2 receptor (Rattus norvegicus) (UniProt P25102); experiment: In vivo antagonist activity against histamine H2-receptor in lumen-perfused stomach of atropinized (1 mg/kg) anesthetized rat gastric secretion at 128 ug/kg; -ve; assay type: functional, organism-based
[8] = molecular target: Histamine H1 receptor (Cavia porcellus) (UniProt P31389); experiment: In vitro antagonist activity against histamine H1-receptor in guinea pig ileum in the presence of atropine (0.5 uM); assay type: functional, tissue-based
Method in brief: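 Isolated guinea pig ileum with atropine (0.5 μM) present. Antagonism measured against histamine (0.1–109 μM)-stimulated contraction. Cumulative dose–response curves plotted for active compounds at three dose levels (nine observations).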

[9] = molecular target: Histamine H2 receptor (Rattus norvegicus) (UniProt P25102); experiment: In vivo agonist activity against histamine H2-receptor in lumen-perfused stomach of atropinized (1 mg/kg) anesthetized rat gastric secretion at 256 ug/kg; -ve; assay type: functional, organism-based; method in brief: as §1
[10] = molecular target: Histamine H1 receptor (Cavia porcellus) (UniProt P31389); experiment: In vitro agonist activity against histamine H1-receptor in guinea pig ileum in the presence of atropine (0.5 uM) relative to histamine.; assay type: functional, tissue-based; method in brief: as §2
[11] = molecular target: Histamine H1 receptor (Cavia porcellus) (UniProt P31389); experiment: In vitro antagonist activity against histamine H1-receptor in guinea pig ileum in the presence of atropine (0.5 uM).; assay type: functional, tissue-based
Method in brief: (§4)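 Guinea pig ileum in vitro with atropine (0.5 μM) present. Compounds tested against histamine-stimulated contraction (histamine 0.1–109 μM). Cumulative dose–response curves plotted for active compounds at three dose levels (nine observations); pA2 derived.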

[12] = molecular target: Histamine H2 receptor (Rattus norvegicus) (UniProt P25102); experiment: In vivo antagonist activity against histamine H2-receptor in lumen-perfused stomach of atropinized (1 mg/kg) anesthetized rat gastric secretion at 512 ug/kg; -ve; assay type: functional, organism-based
[13] = molecular target: Histamine H2 receptor (Rattus norvegicus) (UniProt P25102); experiment: In vivo agonist activity against histamine H2-receptor in lumen-perfused stomach of atropinized (1 mg/kg) anesthetized rat gastric secretion at 512 ug/kg; -ve; assay type: functional, organism-based; method in brief: as §1
[14] = molecular target: Histamine H2 receptor (Cavia porcellus) (UniProt P47747); experiment: Agonist activity was measured for histamine H2-receptor in guinea pig atrium; assay type: functional, tissue-based; details: Cardiac atrium
[15] = molecular target: Histamine H2 receptor (Rattus norvegicus) (UniProt P25102); experiment: In vivo agonist activity against histamine H2-receptor in lumen-perfused stomach of atropinized (1 mg/kg) anesthetized rat gastric secretion at 187 ug/kg; -ve; assay type: functional, organism-based; method in brief: as §1
[16] = molecular target: Histamine H2 receptor (Cavia porcellus) (UniProt P47747); experiment: Antagonist activity was measured for histamine H2-receptor in guinea pig atrium; -ve; assay type: functional, tissue-based; details: Cardiac atrium; method in brief: as §3
[17] = molecular target: Histamine H2 receptor (Rattus norvegicus) (UniProt P25102); experiment: In vivo agonist activity against histamine H2-receptor in lumen-perfused stomach of atropinized (1 mg/kg) anesthetized rat gastric secretion at 64 ug/kg; -ve; assay type: functional, organism-based
Method in brief: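 In vivo, urethane-anaesthetised rat given atropine (1 mg kg⁻¹), lumen-perfused stomach, acid secretion as read-out. Compounds given intravenously as single doses and matched against single histamine doses (0.5–1 μM kg⁻¹).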

[18] = molecular target: Histamine H2 receptor (Cavia porcellus) (UniProt P47747); experiment: Antagonist activity was measured for histamine H2-receptor in guinea pig atrium; -ve; 486 uM/L; assay type: functional, tissue-based; details: Cardiac atrium
Method in brief: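 Isolated guinea pig right atrium with propranolol (0.5 μM) present. Compounds tested as antagonists against histamine (0.2–781 μM) at up to 486 μM. Active compounds run at three dose levels (five observations).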

[19] = molecular target: Histamine H1 receptor (Cavia porcellus) (UniProt P31389); experiment: In vitro agonist activity against histamine H1 receptor in guinea pig ileum in the presence of atropine (0.5 uM) relative to histamine; -ve; <0.1% of histamine (781 uM/L); assay type: functional, tissue-based; method in brief: as §2
[20] = molecular target: Histamine H2 receptor (Rattus norvegicus) (UniProt P25102); experiment: In vivo agonist activity against histamine H2-receptor in lumen-perfused stomach of atropinized (1 mg/kg) anesthetized rat gastric secretion at 128 ug/kg; -ve; assay type: functional, organism-based; method in brief: as §1
[21] = molecular target: Histamine H1 receptor (Cavia porcellus) (UniProt P31389); experiment: In vitro antagonist activity against histamine H1 receptor in guinea pig ileum in the presence of atropine (0.5 uM); assay type: functional, tissue-based; method in brief: as §4
[22] = molecular target: Histamine H2 receptor (Cavia porcellus) (UniProt P47747); experiment: Antagonist activity was measured for histamine H2-receptor in guinea pig atrium.; assay type: functional, tissue-based; details: Cardiac atrium; method in brief: as §3
[23] = molecular target: Histamine H2 receptor (Rattus norvegicus) (UniProt P25102); experiment: In vivo antagonist activity against histamine H2-receptor in lumen-perfused stomach of atropinized (1 mg/kg) anesthetized rat gastric secretion at 187 ug/kg; weak inhibition; assay type: functional, organism-based; details: filed as antagonist
[24] = molecular target: Histamine H2 receptor (Cavia porcellus) (UniProt P47747); experiment: Agonist activity was measured for histamine H2-receptor in guinea pig atrium.; assay type: functional, tissue-based; details: Cardiac atrium

SMILES: NCC(Cc1ccccc1)c1c[nH]cn1 (centres undefined)
Agonist activity [10]: 0.1 | Antagonist activity [11]: 4 pA2 | Antagonist activity [4]: < 3.3 | Antagonist activity [12]: inactive | Agonist activity [13]: inactive | Agonist activity [14]: 1

SMILES: NCCc1[nH]cnc1Cc1ccccc1
Agonist activity [6]: inactive | Antagonist activity [7]: inactive | Agonist activity [17]: inactive | Antagonist activity [18]: < 3.3 | Antagonist activity [8]: 4.4 pA2 | Agonist activity [5]: inactive

SMILES: c1ccc(CNCCc2c[nH]cn2)cc1
Agonist activity [10]: 0.4 | Antagonist activity [23]: Partial antagonist | Agonist activity [24]: 0.7 | Agonist activity [1]: 0.5 | Antagonist activity [4]: < 3.3

Further lines, results first:

Agonist activity [1]: 3 | Agonist activity [2]: 0.4 | Antagonist activity [3]: inactive | Antagonist activity [4]: < 3.3 | Agonist activity [5]: inactive
SMILES: NCCc1cn(Cc2ccccc2)cn1

Agonist activity [6]: inactive | Antagonist activity [7]: inactive | Antagonist activity [4]: < 3.3 | Antagonist activity [8]: 3.6 pA2 | Agonist activity [5]: inactive | Agonist activity [9]: inactive
SMILES: NCCc1cncn1Cc1ccccc1

Agonist activity [2]: 2.3 | Antagonist activity [7]: inactive | Agonist activity [5]: inactive | Agonist activity [15]: inactive | Antagonist activity [16]: < 3.3
SMILES: NCCc1c[nH]c(Cc2ccccc2)n1

Agonist activity [19]: inactive | Agonist activity [20]: inactive | Antagonist activity [7]: inactive | Agonist activity [5]: inactive | Antagonist activity [21]: 4.7 pA2 | Antagonist activity [22]: 4.35
SMILES: NCCc1ncn(Cc2ccccc2)c1Cc1ccccc1
